Source: ChEMBL document CHEMBL1127405, “Synthesis and antitumor evaluation of bis[(pivaloyloxy)methyl] 2'-deoxy-5-fluorouridine 5'-monophosphate (FdUMP): a strategy to introduce nucleotides into cells” (J Med Chem, 1994)

Key:
[1] = tested on: Mus musculus; assay: The compound was tested for change in weight for mice implanted intraperitoneally with P-388/0 Leukemia cell line at 100 mg/kg; assay type: functional; details: route intraperitoneal
In short: (§1)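 Male BDF1 mice inoculated ip on day 0 with 1 × 10^6 leukemia cells (six mice per group, average weight 22 g). Dosing ip once daily for 5 consecutive days starting 24 h after implantation. Fluoropyrimidine references in 0.9% saline; prodrugs formulated with Emulphor 620; vehicle controls 0.2 mL. Percent body weight change recorded per group.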

[2] = tested on: Mus musculus; assay: The compound was tested for increase in life span for mice implanted intraperitoneally with P-388/FU Leukemia cell line at 100 mg/kg; assay type: functional; details: P388, ip, route intraperitoneal
In short: (§2)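 Male BDF1 mice, six per group, implanted ip with 1×10^6 P-388/0 or P-388/FU cells on day 0. Dosed ip daily for 5 days from 24 h post-implant, in saline or Emulphor 620 vehicle. Mice observed until death. %ILS = (T/C − 1)×100, from median survival of treated mice (T) versus saline-treated controls (C).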

[3] = tested on: Mus musculus; assay: The compound was tested for increase in life span for mice implanted intraperitoneally with P-388/FU Leukemia cell line at 150 mg/kg; assay type: functional; details: P388, ip, route intraperitoneal; in short: as §2
[4] = tested on: Mus musculus; assay: The compound was tested for increase in life span for mice implanted intraperitoneally with P-388/0 Leukemia cell line at 100 mg/kg; assay type: functional; details: P388, ip, route intraperitoneal; in short: as §2
[5] = tested on: Mus musculus; assay: The compound was tested for mean survival time for 15 mice implanted Intraperitoneally with P-388/0 Leukemia cell line at 150 mg/kg; assay type: functional; details: route intraperitoneal
In short: (§3)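 P-388/0 or P-388/FU cells (1×10^6) implanted ip into male BDF1 mice on day 0. Dosing was ip, daily for 5 consecutive days beginning 24 h later, in saline or Emulphor 620 vehicle. Six mice per treated group. Animals followed to death and median survival time recorded in days. The control group had 15 mice.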

[6] = tested on: Mus musculus; assay: The compound was tested for change in weight for mice implanted intraperitoneally with P-388/0 Leukemia cell line at 150 mg/kg; assay type: functional; details: route intraperitoneal; in short: as §1
[7] = tested on: Mus musculus; assay: The compound was tested for mean survival time for 15 mice implanted Intraperitoneally with P-388/FU Leukemia cell line at 100 mg/kg; assay type: functional; details: route intraperitoneal; in short: as §3
[8] = tested on: Mus musculus; assay: The compound was tested for change in weight for mice implanted intraperitoneally with P-388/FU Leukemia cell line at 100 mg/kg; assay type: functional; details: route intraperitoneal; in short: as §1
[9] = tested on: Mus musculus; assay: The compound was tested for change in weight for mice implanted intraperitoneally with P-388/FU Leukemia cell line at 67 mg/kg; assay type: functional; details: route intraperitoneal; in short: as §1
[10] = tested on: Mus musculus; assay: The compound was tested for mean survival time for 15 mice implanted Intraperitoneally with P-388/FU Leukemia cell line at 150 mg/kg; assay type: functional; details: route intraperitoneal; in short: as §3
[11] = tested on: Mus musculus; assay: The compound was tested for increase in life span for mice implanted intraperitoneally with P-388/FU Leukemia cell line at 67 mg/kg; assay type: functional; details: P388, ip, route intraperitoneal; in short: as §2
[12] = tested on: Mus musculus; assay: The compound was tested for increase in life span for mice implanted intraperitoneally with P-388/0 Leukemia cell line at 150 mg/kg; assay type: functional; details: P388, ip, route intraperitoneal; in short: as §2
[13] = tested on: Mus musculus; assay: The compound was tested for change in weight for mice implanted intraperitoneally with P-388/FU Leukemia cell line at 150 mg/kg; assay type: functional; details: route intraperitoneal; in short: as §1
[14] = tested on: Mus musculus; assay: The compound was tested for increase in life span for mice implanted intraperitoneally with P-388/0 Leukemia cell line at 67 mg/kg; assay type: functional; details: P388, ip, route intraperitoneal; in short: as §2
[15] = tested on: Mus musculus; assay: The compound was tested for mean survival time for 15 mice implanted Intraperitoneally with P-388/0 Leukemia cell line at 100 mg/kg; assay type: functional; details: route intraperitoneal; in short: as §3
[16] = tested on: Mus musculus; assay: The compound was tested for […] implanted Intraperitoneally with P-388/FU Leukemia cell line at 67 mg/kg; assay type: functional; details: route intraperitoneal
[17] = tested on: Mus musculus; assay: The compound was tested for change in weight for mice implanted intraperitoneally with P-388/0 Leukemia cell line at 67 mg/kg; assay type: functional; details: route intraperitoneal; in short: as §1
[18] = tested on: Mus musculus; assay: The compound was tested for mean survival time for 15 mice implanted Intraperitoneally with P-388/0 Leukemia cell line at 67 mg/kg; assay type: functional; details: route intraperitoneal; in short: as §3
[19] = The compound was tested for half life in aqueous media in 0.05 M Tris-HCl buffer, at pH 9.0; assay type: ADME
In short: (§4)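 A 10^-3 M aqueous stock was diluted into each buffer to a final 10^-4 M and stirred at room temperature. Aliquots were taken at intervals (typically 2–100 h) and parent drug was quantified by reverse-phase C-18 HPLC with UV detection at 268 nm. Half-lives are the average of triplicate determinations.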

[20] = tested on: Mus musculus; assay: The compound was tested for increase in life span for mice implanted intraperitoneally with P-388/FU Leukemia cell line at 223 mg/kg; assay type: functional; details: P388, ip, route intraperitoneal; in short: as §2
[21] = tested on: Mus musculus; assay: The compound was tested for change in weight for mice implanted intraperitoneally with P-388/0 Leukemia cell line at 149 mg/kg; assay type: functional; details: route intraperitoneal; in short: as §1
[22] = tested on: Mus musculus; assay: The compound was tested for increase in life span for mice implanted intraperitoneally with P-388/FU Leukemia cell line at 149 mg/kg; assay type: functional; details: P388, ip, route intraperitoneal; in short: as §2
[23] = The compound was tested for half life in aqueous media in 0.05 M sodium acetate buffer, at pH 4.0; assay type: ADME; in short: as §4
[24] = tested on: Mus musculus; assay: The compound was tested for increase in life span for mice implanted intraperitoneally with P-388/0 Leukemia cell line at 335 mg/kg; assay type: functional; details: P388, ip, route intraperitoneal; in short: as §2
[25] = tested on: Mus musculus; assay: The compound was tested for increase in life span for mice implanted intraperitoneally with P-388/0 Leukemia cell line at 149 mg/kg; assay type: functional; details: P388, ip, route intraperitoneal; in short: as §2
[26] = tested on: Mus musculus; assay: The compound was tested for mean survival time for 15 mice implanted Intraperitoneally with P-388/FU Leukemia cell line at 223 mg/kg; assay type: functional; details: route intraperitoneal; in short: as §3
[27] = tested on: Mus musculus; assay: The compound was tested for mean survival time for 15 mice implanted Intraperitoneally with P-388/0 Leukemia cell line at 149 mg/kg; assay type: functional; details: route intraperitoneal; in short: as §3
[28] = tested on: CHO; assay: The minimun drug concentration that gives rise to colonies containing fewer than 50 cells after incubation at 37 degree C against chinese hamster ovary cells; assay type: functional, cell-based; details: Cricetulus griseus
In short: (§5)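 About 200 cells per dish were grown as clones in drug at 0, 0.5, 1.5, 5, 10, 50 or 100 μM for 7 d at 37 °C in humidified CO2. Colonies were fixed with 10% formaldehyde and stained with 0.1% crystal violet. The value is the lowest tested concentration giving colonies of fewer than 50 cells.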

[29] = The compound was tested for half life in aqueous media in 0.20 M HCl/KCl solution, at pH 1.0; assay type: ADME; in short: as §4
[30] = tested on: Mus musculus; assay: The compound was tested for increase in life span for mice implanted intraperitoneally with P-388/0 Leukemia cell line at 223 mg/kg; assay type: functional; details: P388, ip, route intraperitoneal; in short: as §2
[31] = tested on: Mus musculus; assay: The compound was tested for change in weight for mice implanted intraperitoneally with P-388/FU Leukemia cell line at 335 mg/kg; assay type: functional; details: route intraperitoneal; in short: as §1
[32] = The compound was tested for half life in aqueous media in 0.05 M potassium phosphate buffer, at pH 7.4; assay type: ADME; in short: as §4
[33] = tested on: Mus musculus; assay: The compound was tested for change in weight for mice implanted intraperitoneally with P-388/FU Leukemia cell line at 223 mg/kg; assay type: functional; details: route intraperitoneal; in short: as §1
[34] = tested on: Mus musculus; assay: The compound was tested for change in weight for mice implanted intraperitoneally with P-388/0 Leukemia cell line at 223 mg/kg; assay type: functional; details: route intraperitoneal; in short: as §1
[35] = tested on: Mus musculus; assay: The compound was tested for change in weight for mice implanted intraperitoneally with P-388/FU Leukemia cell line at 149 mg/kg; assay type: functional; details: route intraperitoneal; in short: as §1
[36] = tested on: Mus musculus; assay: The compound was tested for mean survival time for 15 mice implanted Intraperitoneally with P-388/0 Leukemia cell line at 335 mg/kg; assay type: functional; details: route intraperitoneal; in short: as §3
[37] = tested on: Mus musculus; assay: The compound was tested for mean survival time for 15 mice implanted Intraperitoneally with P-388/FU Leukemia cell line at 149 mg/kg; assay type: functional; details: route intraperitoneal; in short: as §3
[38] = The compound was tested for half life in aqueous media in 0.05 M NaOH, at pH 11.7; assay type: ADME; details: aqueous 0.05 M NaOH; in short: as §4
[39] = tested on: Mus musculus; assay: The compound was tested for increase in life span for mice implanted intraperitoneally with P-388/FU Leukemia cell line at 335 mg/kg; assay type: functional; details: P388, ip, route intraperitoneal; in short: as §2
[40] = The compound was tested for half life in aqueous media in 0.05 M NaOH, at 12.6; assay type: ADME; details: aqueous 0.05 M NaOH, pH 12.6; in short: as §4
[41] = tested on: Mus musculus; assay: The compound was tested for change in weight for mice implanted intraperitoneally with P-388/0 Leukemia cell line at 335 mg/kg; assay type: functional; details: route intraperitoneal; in short: as §1
[42] = tested on: CHO; assay: The minimun drug concentration that gives rise to colonies containing fewer than 50 cells after incubation at 37 degree C against chinese hamster ovary cells 20 fold resistant to fluoroudine; assay type: functional, cell-based; details: Cricetulus griseus; in short: as §5
[43] = tested on: Mus musculus; assay: The compound was tested for mean survival time for 15 mice implanted Intraperitoneally with P-388/FU Leukemia cell line at 335 mg/kg; assay type: functional; details: route intraperitoneal; in short: as §3
[44] = tested on: Mus musculus; assay: The compound was tested for mean survival time for 15 mice implanted Intraperitoneally with P-388/0 Leukemia cell line at 223 mg/kg; assay type: functional; details: route intraperitoneal; in short: as §3

O=c1[nH]c(=O)n([C@H]2C[C@H](O)[C@@H](CO)O2)cc1F [FLOXURIDINE]
Weight change [1]: -4% | ILS at 100 mg/kg [2]: 18% | ILS at 150 mg/kg [3]: 18% | ILS at 100 mg/kg [4]: 73% | MST [5]: 20 days | Weight change [6]: -5% | MST [7]: 13 days | Weight change [8]: -10% | Weight change [9]: -6% | MST [10]: 13 days | ILS at 67 mg/kg [11]: 9% | ILS at 150 mg/kg [12]: 82% | Weight change [13]: -10% | ILS at 67 mg/kg [14]: 45% | MST [15]: 19 days | MST [16]: 12 days | Weight change [17]: -2% | MST [18]: 16 days

CC(C)(C)C(=O)OCOP(=O)(OCOC(=O)C(C)(C)C)OC[C@H]1O[C@@H](n2cc(F)c(=O)[nH]c2=O)C[C@@H]1O
half-life [19]: 21.6 h | ILS at 223 mg/kg [20]: 64% | Weight change [21]: 3% | ILS at 149 mg/kg [22]: 55% | half-life [23]: 172 h | ILS at 335 mg/kg [24]: 73% | ILS at 149 mg/kg [25]: 36% | MST [26]: 18 days | MST [27]: 15 days | IC50 [28]: 5 µM | half-life [29]: 142 h | ILS at 223 mg/kg [30]: 45% | Weight change [31]: -13% | half-life [32]: 40.2 h | Weight change [33]: -12% | Weight change [34]: -11% | Weight change [35]: -9% | MST [36]: 19 days | MST [37]: 17 days | half-life [38]: 0.37 h | ILS at 335 mg/kg [39]: 64% | half-life [40]: 1.8 min | Weight change [41]: -12% | IC50 [42]: 5 µM | MST [43]: 18 days | MST [44]: 16 days
